Myeloid diff 2: myeloid differentiation induction | ER-HoxA9 myeloid progenitors, lysozyme-GFP differentiation, flow cytometry | calls only at 10 µM | hit rate 1% among 360,000 | AID 624256;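 active means normalized GFP-positive differentiation at or above the plate's own cutoff, the solvent-only control mean plus 3 SD; inconclusive means no clear call, values can overlap the other calls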;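 further: cells exposed to compound for four days before flow analysis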
TPT1 inh: inhibitors of Candida albicans tRNA 2'-phosphotransferase TPT1; recombinant caTPT1, FP RNA substrate dephosphorylation; inhibition, % at 5 µM; hit rate 0.81% among 300,000;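 active means inhibition above the mean of all tested compounds plus 3 SD, set per screening campaign, cut at about 24% in these data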;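 further: plate controls were DMSO alone for no effect and ferristatin control at 100 nM for full effect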
HNF4A DNA FP: change in binding of human HNF4 alpha to DNA; activity change, % at 10 µM; HNF4a-FITC DNA binding, fluorescence polarization, 1 h; P41235; hit rate 0.3% among 360,000; in the data active means activity change above about 30%, passing the limit was not always enough
CSN inh: CSN deneddylation inhibition. Q92905. hit rate 0.38% among 360,000. AID 651999. inhibition, % at 12.5 µM. Purified CSN, SCF-Nedd8-OG deneddylation, fluorescence polarization;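 active means pattern-corrected inhibition above about 35%, with an unprinted fluorescence ratio check between 0.5 and 1.5, limit read from the data, passing the limit was not always enough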;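 further: 0% = enzyme with substrate and 100% = substrate without enzyme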
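test system = HEK293T-derived human Csn5 enzyme | amount = 0.24 nM Csn5 enzyme, final concentration | medium = Tris/NaCl/DTT buffer, pH 7.5 | schedule = 90 min reaction at room temperature | signal = FP | evaluation = inhibition of Csn5 cleavage, % | compound dosing = single dose of 12.5 µM compound with 0.25% DMSO | probe or stimulus = 10 nM SCFSkp2-Nedd8OG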
Rpn11 block: blocks the human proteasome subunit Rpn11 | human 26S proteasome, Ub4-pepOG fluorescence polarization; 20S core pre-blocked with epoxomicin | inhibition, % at 20 µM | hit rate 0.59% among 360,000;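 active means inhibition at 20 µM, scaled to each plate's controls, above about 33%, limit read from the data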
Target sequence (O00487 whole entry, looked up): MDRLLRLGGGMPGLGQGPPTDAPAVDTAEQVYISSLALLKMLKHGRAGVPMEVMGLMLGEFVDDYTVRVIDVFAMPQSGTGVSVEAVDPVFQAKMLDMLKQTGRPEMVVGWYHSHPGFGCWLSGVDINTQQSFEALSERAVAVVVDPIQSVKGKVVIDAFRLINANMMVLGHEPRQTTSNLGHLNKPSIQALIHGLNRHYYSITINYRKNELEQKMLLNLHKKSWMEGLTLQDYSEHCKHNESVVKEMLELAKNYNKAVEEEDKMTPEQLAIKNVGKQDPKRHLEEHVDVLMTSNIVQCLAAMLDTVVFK
An asterisk follows results filed as active. Shown are actives, neighbours in structure and some others; about 2.3% of the full set was active somewhere.

For O=C(NCCCN1CCCC1=O)c1ccc(NS(=O)(=O)c2ccccc2)cc1 the results were Myeloid diff 2 inactive, TPT1 inh 3, HNF4A DNA FP 2, CSN inh -2 and Rpn11 block -4.
`COc1cc2c(cc1N/C=C(\C#N)c1nc(-c3ccccc3)cs1)oc1ccccc12` gave Myeloid diff 2 active, TPT1 inh 2, HNF4A DNA FP 15, CSN inh -18 and Rpn11 block 21.
Screening CC(=O)NNC(=O)c1[nH]c2ccc(Br)cc2c1-c1ccccc1 returned Myeloid diff 2 inactive, HNF4A DNA FP -4, CSN inh 4 and Rpn11 block 3.
Screening CCCCN(C)CC(O)Cn1cc(/C=C/C(=O)c2ccc(C)cc2)c2ccccc21 (stereo unspecified) returned Myeloid diff 2 inconclusive, TPT1 inh 18, HNF4A DNA FP 7, CSN inh 14 and Rpn11 block 46*.
`CCOC(=O)c1c(NC(=O)CSc2cccc[n+]2[O-])sc(C(=O)Nc2ccccc2)c1C` gave Myeloid diff 2 inactive, TPT1 inh 17, HNF4A DNA FP 6, CSN inh 105* and Rpn11 block 17.
`Cc1cnc(C(=O)OCC(=O)C23CC4CC(CC(C4)C2)C3)cn1` gave Myeloid diff 2 active, TPT1 inh -1, HNF4A DNA FP -1, CSN inh 2 and Rpn11 block 4.
Cc1c(C(=O)Nc2nc(-c3ccccn3)cs2)oc2ccccc12 was read as Myeloid diff 2 inactive, HNF4A DNA FP -1, CSN inh 7 and Rpn11 block 42*.
Screening O=[N+]([O-])c1ccc(-[n+]2ccc3ccccc3c2)c([N+](=O)[O-])c1 returned Myeloid diff 2 active, TPT1 inh -1, HNF4A DNA FP 1, CSN inh 7 and Rpn11 block 0.
CC[C@H](C)[C@H]1CNC(=S)N1CC1CCN(CCC(C)C)CC1 was read as Myeloid diff 2 inactive, HNF4A DNA FP 0, CSN inh 3 and Rpn11 block 2.
`COc1ccc(NC(=O)c2ccco2)cc1NC(=O)c1c(OC)cccc1OC` gave Myeloid diff 2 inactive, TPT1 inh 0, HNF4A DNA FP 2, CSN inh -1 and Rpn11 block -3.
O=C(O)c1ccc(/C=C2\SC(=S)N(NC(=O)c3ccccc3)C2=O)cc1 was read as Myeloid diff 2 inactive, TPT1 inh 11, HNF4A DNA FP 1, CSN inh -6 and Rpn11 block -1.
COc1ccc(N=C2SCC(=O)N2CCc2ccc(OC)c(OC)c2)cc1 was read as Myeloid diff 2 inactive, TPT1 inh -2, HNF4A DNA FP 3, CSN inh -4 and Rpn11 block 2.
`COc1ccc(CC(=O)NC(C)C2COc3ccccc3O2)cc1OC` (stereo unspecified) gave Myeloid diff 2 inactive, TPT1 inh 1, HNF4A DNA FP -3, CSN inh 1 and Rpn11 block 2.
`CC(=O)C1=C(O)C(=O)N(CCCn2ccnc2)C1c1ccc(Br)cc1` (stereo unspecified) gave Myeloid diff 2 active, TPT1 inh -1, HNF4A DNA FP -3, CSN inh 2 and Rpn11 block 13.
Screening NC(=O)c1c(NC(=O)c2cccc(N3C(=O)CCC3=O)c2)sc2c1CCCCC2 returned Myeloid diff 2 inactive, TPT1 inh 1, HNF4A DNA FP 2, CSN inh -1 and Rpn11 block -3.
Screening O=C(CCn1nnnc1CN1CCOCC1)N1CCC(c2cccc(Cl)c2)C1 (stereo unspecified) returned Myeloid diff 2 inactive, TPT1 inh 1, HNF4A DNA FP -2, CSN inh 1 and Rpn11 block -2.
COc1ccccc1Cc1c(-c2ccccc2)nc2c(C)cc(Br)cn12 was read as Myeloid diff 2 inactive, HNF4A DNA FP 9, CSN inh 97* and Rpn11 block 26.
Screening COc1ccc(Br)cc1CN1CCN(Cc2c[nH]c3ccccc23)CC1 returned Myeloid diff 2 inactive, TPT1 inh -2, HNF4A DNA FP 59*, CSN inh 6 and Rpn11 block -16.
CCOC(=O)Nc1ccc2c(CN3CCC(C(=O)OC)CC3)cc(=O)oc2c1 was read as Myeloid diff 2 inactive, TPT1 inh -1, HNF4A DNA FP 2, CSN inh -2 and Rpn11 block -5.
For Cc1ccc(NC(=O)/C=C/C(=O)O)c(NC(=O)c2ccccc2)c1 the results were Myeloid diff 2 inactive, TPT1 inh 1, HNF4A DNA FP 2, CSN inh 1 and Rpn11 block -2.
For CCOC(=O)/C=C1/SCC(=O)N1Cc1ccc(Br)cc1 the results were Myeloid diff 2 inactive, HNF4A DNA FP 1, CSN inh 2 and Rpn11 block -2.
Screening O=C1CC(c2ccccc2)CC2=C1C1(CCCC1)N=C(Nc1nc3ccccc3o1)N2 (stereo unspecified) returned Myeloid diff 2 inactive, HNF4A DNA FP 0, CSN inh 0 and Rpn11 block 13.
COc1ccccc1-n1c(SCc2cc(=O)oc3cc(O)ccc23)nc2ccccc2c1=O was read as Myeloid diff 2 inactive, TPT1 inh -1, HNF4A DNA FP 1, CSN inh 8 and Rpn11 block 13.
For CCOc1cccc(C(=O)Nc2ccc(N(CC)CC)cc2)c1 the results were Myeloid diff 2 inactive, TPT1 inh -4, HNF4A DNA FP 1, CSN inh 4 and Rpn11 block -3.
Screening COc1cccc(CNc2ccccc2O)c1OCc1ccccc1F returned Myeloid diff 2 active, TPT1 inh 4, HNF4A DNA FP 2, CSN inh -4 and Rpn11 block 0.
CCN(CC)S(=O)(=O)c1cc(C(=O)c2nccn2C)ccc1Cl was read as Myeloid diff 2 active, TPT1 inh 2, HNF4A DNA FP -4, CSN inh -3 and Rpn11 block -3.
COc1cccc(OC)c1C(=O)NC(=S)N1CCCCC1c1cccnc1 (stereo unspecified) was read as Myeloid diff 2 inactive, TPT1 inh -2, HNF4A DNA FP 0, CSN inh -3 and Rpn11 block -5.
O=C(CCn1c(=O)oc2cc(Cl)ccc21)Nc1ccc(N2CCOCC2)cc1 was read as Myeloid diff 2 active, TPT1 inh -4, HNF4A DNA FP -1, CSN inh 6 and Rpn11 block 3.
`O=C(NCc1ccccn1)c1cc(-c2ccc(-c3ccccc3)cc2)nc2ccccc12` gave Myeloid diff 2 active, TPT1 inh 0, HNF4A DNA FP 4, CSN inh 3 and Rpn11 block 2.
O=C(/C=C/c1cn(CC(O)CN2CCCCC2)c2ccccc12)c1ccccc1 (stereo unspecified) was read as Myeloid diff 2 inactive, HNF4A DNA FP 2, CSN inh 11 and Rpn11 block 42*.
Screening O=[N+]([O-])c1ccc(N/N=C/c2sc(N3CCOCC3)nc2-c2ccccc2)c(S(=O)(=O)Nc2ccc(Cl)cc2)c1 returned Myeloid diff 2 active, HNF4A DNA FP 59*, CSN inh 35 and Rpn11 block 35.
`CCOC(=O)c1cc2c(ccn2C)n1CC(=O)N(Cc1ccccc1)c1ccccc1` gave Myeloid diff 2 active, TPT1 inh -6, HNF4A DNA FP -5, CSN inh 8 and Rpn11 block -13.

Compound activity: PubChem BioAssay, several laboratories
